ChEMBL document CHEMBL1131423, “N-(2-Benzoylphenyl)-L-tyrosine PPARgamma agonists. 2. Structure-activity relationship and optimization of the phenyl alkyl ether moiety” (J Med Chem, 1998)
≈ marks a conversion by molar mass, not a printed value.

What was measured:
[1] = molecular target: T1, Peroxisome proliferator-activated receptor gamma (Homo sapiens, UniProt P37231); assay: Compound was tested in vitro for inhibiting the 50% binding of Peroxisome proliferator activated receptor gamma; IA = Inactive
T1 sequence (P37231 whole entry): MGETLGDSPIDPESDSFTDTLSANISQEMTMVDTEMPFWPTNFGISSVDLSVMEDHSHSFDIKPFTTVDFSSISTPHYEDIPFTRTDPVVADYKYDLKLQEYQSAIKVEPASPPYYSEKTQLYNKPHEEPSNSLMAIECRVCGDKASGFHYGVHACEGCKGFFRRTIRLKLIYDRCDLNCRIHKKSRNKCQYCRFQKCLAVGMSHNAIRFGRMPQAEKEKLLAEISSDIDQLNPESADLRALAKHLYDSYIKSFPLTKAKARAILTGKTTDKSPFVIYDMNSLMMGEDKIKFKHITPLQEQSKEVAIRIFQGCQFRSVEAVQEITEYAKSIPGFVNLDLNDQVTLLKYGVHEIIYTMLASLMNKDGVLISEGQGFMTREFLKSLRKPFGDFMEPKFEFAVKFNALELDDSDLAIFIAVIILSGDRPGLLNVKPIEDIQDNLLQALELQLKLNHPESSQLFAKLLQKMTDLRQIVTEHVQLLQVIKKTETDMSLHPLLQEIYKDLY
Method in brief: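 Competitive radioligand binding to PPARγ with [3H]BRL 49653 as the radioligand. […] It is converted to an apparent Ki by Ki = IC50/(1 + [L]/Kd), and results are given as pKi.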

[2] = molecular target: T2, Peroxisome proliferator-activated receptor alpha (Homo sapiens, UniProt Q07869); assay: Compound was tested in vitro for inhibiting the 50% binding of Peroxisome proliferator activated receptor alpha; format: functional
T2 sequence (Q07869 whole entry): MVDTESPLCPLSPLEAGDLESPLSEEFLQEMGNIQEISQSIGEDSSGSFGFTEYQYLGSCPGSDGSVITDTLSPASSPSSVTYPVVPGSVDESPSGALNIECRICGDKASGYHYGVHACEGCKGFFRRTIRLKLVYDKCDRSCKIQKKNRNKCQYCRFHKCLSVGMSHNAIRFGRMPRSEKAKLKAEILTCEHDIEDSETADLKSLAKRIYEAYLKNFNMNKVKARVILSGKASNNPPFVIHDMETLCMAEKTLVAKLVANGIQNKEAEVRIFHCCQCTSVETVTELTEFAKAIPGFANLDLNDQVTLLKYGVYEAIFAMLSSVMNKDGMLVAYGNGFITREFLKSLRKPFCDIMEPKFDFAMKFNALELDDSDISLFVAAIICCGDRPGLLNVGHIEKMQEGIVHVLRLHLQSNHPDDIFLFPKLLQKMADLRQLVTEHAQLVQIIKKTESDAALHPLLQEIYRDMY

[3] = molecular target: T1, Peroxisome proliferator-activated receptor gamma; assay: Compound was tested functionally in vitro for inducing 50% of the maximum alkaline phosphate activity (Transactivation) against Peroxisome proliferator activated receptor gamma; format: functional
[4] = molecular target: T1, Peroxisome proliferator-activated receptor gamma; assay: Inhibition by 50% of in vitro binding to Peroxisome proliferator activated receptor gamma
[5] = molecular target: T2, Peroxisome proliferator-activated receptor alpha; assay: In vitro transactivation of Peroxisome proliferator activated receptor alpha.; format: functional
[6] = molecular target: T1, Peroxisome proliferator-activated receptor gamma; assay: Tested functionally in vitro for inducing 50% of the maximum alkaline phosphate activity (Transactivation) against Peroxisome proliferator activated receptor gamma; format: functional
[7] = molecular target: T2, Peroxisome proliferator-activated receptor alpha; assay: Tested in vitro for inhibiting the 50% binding of Peroxisome proliferator activated receptor alpha
[8] = Solubility determined by equilibrating an excess of solid material in 500 microL of pH 7.4 phosphate buffer; format: physicochemical; conditions: read-out: S
Method in brief: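 Samples are filtered (0.22 µm) and diluted in water/acetonitrile 60:40. The dissolved concentration is measured by reversed-phase HPLC on a phenyl column with 0.05% TFA water/acetonitrile (60:40), 1 mL/min, and UV detection at each compound's maximum. Results are in mg/mL.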

## O=C(c1ccccc1)c1ccccc1N[C@@H](Cc1ccc(OCC2COCCOCCOCCO2)cc1)C(=O)O (stereo not given in full)
[1]
  Ki: 1170 nM

## O=C(c1ccccc1)c1ccccc1N[C@@H](Cc1ccc(OCCOc2ccc(SCl)cc2)cc1)C(=O)O
[2]
  Ki: 1410 nM
[3]
  EC50: 191 nM

## Cc1sc(N2CCN(S(C)(=O)=O)CC2)nc1CCOc1ccc(C[C@H](Nc2ccccc2C(=O)c2ccccc2)C(=O)O)cc1
[4]
  Ki: 2.63 nM
[5]
  EC50: > 10000 nM
[6]
  EC50: 23.4 nM
[7]
  Ki: 2510 nM

## Cc1cc(-c2ccccc2)nn1CCOc1ccc(C[C@H](Nc2ccccc2C(=O)c2ccccc2)C(=O)O)cc1
[8]
  solubility thermodynamic: 4 µg/mL (≈ 7.33 µM)
[5]
  EC50: 661 nM
[7]
  Ki: 174 nM
